The IC50 is the midpoint of a concentration-inhibition curve. A lower IC50 goes with greater potency in that assay.

Activity calls are given as the source filed them. The rule behind the calls is not given here.

The subject of test [1] is A549. The experiment in a line: Antiproliferative activity against human A549 cells after 48 hrs by MTT assay. Format: functional, cell-based. To be noted: A549, 48 h. In outline: (§1)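 MTT assay: cells seeded at 4-8 × 10³ per well, incubated overnight at 37 °C in 5% CO₂, then given fresh medium with graded compound concentrations or equal DMSO for 48 h. MTT (5 mg/mL solution) added for a further 4 h, formazan dissolved in DMSO, absorbance read at 490 nm. Six cancer cell lines tested.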
Background: Formazan colour is commonly taken as a measure of viable cells.

The target of test [2] is DNA topoisomerase 2-alpha (Homo sapiens) (UniProt P11388). The experiment in a line: Inhibition of human recombinant topoisomerase 2-alpha expressed in Escherichia coli assessed as reduction in enzyme-mediated relaxation of supercoiled pBR322 DNA at 100 uM after 10 to 15 mins by agarose gel electrophoresis. The procedure, abridged: (§2)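 Relaxation of 500 ng supercoiled pBR322 by 1 unit human Topo I or Topo IIα, with or without compound, in 20 µL reaction buffer at 37 °C for 10-15 min. Reactions stopped with loading buffer, run on 0.8% agarose in TAE at 80 V for 30 min. Gels stained with ethidium bromide 2.5 µg/mL and viewed under UV.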
Chain of DNA topoisomerase 2-alpha (Homo sapiens) (P11388 whole entry): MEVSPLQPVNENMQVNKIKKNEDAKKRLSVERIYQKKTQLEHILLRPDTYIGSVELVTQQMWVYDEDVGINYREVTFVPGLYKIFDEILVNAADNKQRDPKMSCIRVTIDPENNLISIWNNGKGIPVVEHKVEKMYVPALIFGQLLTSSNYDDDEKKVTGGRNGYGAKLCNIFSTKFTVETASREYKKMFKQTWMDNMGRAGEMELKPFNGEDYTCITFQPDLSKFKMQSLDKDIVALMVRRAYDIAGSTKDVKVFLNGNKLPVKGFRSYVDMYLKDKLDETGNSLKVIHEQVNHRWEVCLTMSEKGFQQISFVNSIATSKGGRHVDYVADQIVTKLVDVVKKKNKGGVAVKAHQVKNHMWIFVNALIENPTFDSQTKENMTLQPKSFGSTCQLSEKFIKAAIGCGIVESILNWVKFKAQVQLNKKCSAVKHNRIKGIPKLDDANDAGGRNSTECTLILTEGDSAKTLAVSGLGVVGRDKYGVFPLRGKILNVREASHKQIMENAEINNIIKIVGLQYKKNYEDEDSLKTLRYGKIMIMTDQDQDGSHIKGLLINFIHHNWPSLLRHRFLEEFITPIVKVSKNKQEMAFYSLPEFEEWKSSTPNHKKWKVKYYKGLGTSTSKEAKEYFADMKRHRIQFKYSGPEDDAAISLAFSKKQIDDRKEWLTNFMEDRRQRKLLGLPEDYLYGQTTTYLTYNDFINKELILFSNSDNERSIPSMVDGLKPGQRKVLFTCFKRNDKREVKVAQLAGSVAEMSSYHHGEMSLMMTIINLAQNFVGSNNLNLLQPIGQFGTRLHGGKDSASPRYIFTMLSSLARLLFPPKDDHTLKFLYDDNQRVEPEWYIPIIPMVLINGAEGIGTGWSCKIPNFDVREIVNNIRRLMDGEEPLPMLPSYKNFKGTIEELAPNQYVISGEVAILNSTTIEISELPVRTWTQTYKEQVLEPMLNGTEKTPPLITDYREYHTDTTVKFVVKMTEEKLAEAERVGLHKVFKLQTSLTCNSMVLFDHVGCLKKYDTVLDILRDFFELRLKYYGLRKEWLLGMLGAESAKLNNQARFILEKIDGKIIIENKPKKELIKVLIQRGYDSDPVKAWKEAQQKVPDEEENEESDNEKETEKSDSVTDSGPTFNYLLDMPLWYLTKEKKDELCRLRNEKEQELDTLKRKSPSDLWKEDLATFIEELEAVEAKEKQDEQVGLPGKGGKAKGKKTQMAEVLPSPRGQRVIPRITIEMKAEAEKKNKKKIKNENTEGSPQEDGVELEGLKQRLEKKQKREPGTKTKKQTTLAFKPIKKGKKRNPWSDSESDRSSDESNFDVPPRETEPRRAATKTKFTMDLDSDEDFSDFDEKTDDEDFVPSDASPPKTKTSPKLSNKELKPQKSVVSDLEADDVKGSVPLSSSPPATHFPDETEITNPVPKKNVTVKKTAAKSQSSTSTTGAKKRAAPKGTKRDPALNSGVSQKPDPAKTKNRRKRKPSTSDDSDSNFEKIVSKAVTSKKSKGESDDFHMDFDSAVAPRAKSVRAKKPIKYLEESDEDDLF

Test [3] concerns the target T1, DNA topoisomerase 1 (Homo sapiens) (UniProt P11387).
T1 sequence (whole entry): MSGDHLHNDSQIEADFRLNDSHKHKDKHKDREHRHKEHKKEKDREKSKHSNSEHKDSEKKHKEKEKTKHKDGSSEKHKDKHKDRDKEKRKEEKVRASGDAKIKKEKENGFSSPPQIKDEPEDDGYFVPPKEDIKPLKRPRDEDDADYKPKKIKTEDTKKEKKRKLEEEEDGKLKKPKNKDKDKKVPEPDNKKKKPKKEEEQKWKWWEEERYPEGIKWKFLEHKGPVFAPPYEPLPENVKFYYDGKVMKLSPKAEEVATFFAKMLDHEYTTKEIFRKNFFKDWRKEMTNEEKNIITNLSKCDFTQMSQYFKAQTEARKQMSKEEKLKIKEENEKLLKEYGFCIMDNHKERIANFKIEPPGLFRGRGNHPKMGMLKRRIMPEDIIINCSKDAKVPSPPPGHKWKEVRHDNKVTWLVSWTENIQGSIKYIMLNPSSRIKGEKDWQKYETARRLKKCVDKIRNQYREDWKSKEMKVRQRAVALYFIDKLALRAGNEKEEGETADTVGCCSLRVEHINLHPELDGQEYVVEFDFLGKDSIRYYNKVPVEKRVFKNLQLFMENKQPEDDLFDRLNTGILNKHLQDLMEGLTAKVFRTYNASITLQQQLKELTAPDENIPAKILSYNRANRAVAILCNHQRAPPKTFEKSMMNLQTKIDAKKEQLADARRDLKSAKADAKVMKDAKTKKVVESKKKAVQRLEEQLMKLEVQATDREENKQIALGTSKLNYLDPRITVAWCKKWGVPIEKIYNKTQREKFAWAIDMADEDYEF
The experiment in a line: Inhibition of human topoisomerase 1 assessed as reduction in enzyme-mediated relaxation of supercoiled pBR322 DNA at 50 to 100 uM after 10 to 15 mins by agarose gel electrophoresis. The procedure, abridged: as §2

The subject of another test is CCRF-CEM. The experiment in a line: Antiproliferative activity against human CCRF-CEM cells after 48 hrs by MTT assay. The class given is functional, cell-based. In outline:
as §1

For test [4], the target named is DNA topoisomerase 2-alpha (Homo sapiens) (UniProt P11388). The experiment in a line: Inhibition of human recombinant topoisomerase 2-alpha expressed in Escherichia coli assessed as reduction in enzyme-mediated relaxation of supercoiled pBR322 DNA at 10 to 50 uM after 10 to 15 mins by agarose gel electrophoresis. The procedure, abridged:
as §2

Test [5] in a line: Antiproliferative activity against human HCT116 cells after 48 hrs by MTT assay. Conditions: HCT-116, 48 h. The class given is functional, cell-based. In outline:
as §1

The next test has as its system HeLa. The experiment in a line: Antiproliferative activity against human HeLa cells after 48 hrs by MTT assay. The class given is functional, cell-based. The procedure, abridged: as §1
A further test relates to MCF7. The test is described as follows: Antiproliferative activity against human MCF7 cells after 48 hrs by MTT assay. Conditions: MCF7, 48 h. Format: functional, cell-based. The procedure, abridged:
as §1

The subject of test [6] is A549. The experiment in a line: Induction of DNA damage in human A549 cells assessed as tail DNA at 10 uM after 24 hrs by propidium iodide staining based comet assay (reference value: 0.02%). Format: cell-based. In outline: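 Alkaline comet assay. About 10⁵ A549 cells per well incubated 12 h, then treated 24 h in serum-free medium against a DMSO control. Cells embedded in low-melting agarose, lysed 2 h, alkaline-unwound 0.5 h at 4 °C, electrophoresed at 300 mA for 25 min in the dark. Slides neutralized, PI-stained, 50 random cells scored for % tail DNA.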

The test system of a further test is Calf thymus DNA. The test is described as follows: Binding affinity to calf thymus DNA after 5 mins by UV-vis spectrophotometry. Format: nucleic-acid assay. To be noted: Bos taurus. In outline: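 ctDNA at 0-44 µM is added to compound at 10 µM final in Tris-HCl buffer (pH 7.4). UV-vis absorption spectra are recorded after 5 min standing. The binding constant K_b is taken from a plot of absorption data against DNA concentration.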

For the molecule `COc1ccc2nc3cc(Cl)ccc3c(NCc3ccc(Cl)cc3)c2c1`, it took 4.2 µM to reach half-maximal inhibition in the test with A549 [1] (IC50). For the same molecule, the inhibition result in test [2] is “Active”.
Consider `COc1ccc2nc3cc(Cl)ccc3c(NCc3ccc(OC)c(OC)c3)c2c1`, for which the inhibition result in test [3] and in test [2] was “Active” in each case. In the test on A549 [1], this molecule registered an IC50 of 2.56 µM.
`COc1ccc2nc3cc(Cl)ccc3c(NCc3cccc(C)c3)c2c1` displayed an IC50 with A549 [1] of 2.22 µM. Further, the inhibition entry in [2] was “Active”.
For `COc1ccc2nc3cc(Cl)ccc3c(NCc3ccc(F)c(F)c3)c2c1`, in that order: above 25 µM and “Active”.
For the molecule `COc1ccc2nc3cc(Cl)ccc3c(NCc3ccc4c(c3)OCO4)c2c1`, the IC50 is 2 µM in the test with CCRF-CEM; 0.65 µM in the test on A549 [1]; 1.62 µM in test [5]; 7 µM in the test on HeLa; 10.3 µM in the test with MCF7. In addition, the inhibition entry in test [4] and in [2] was “Active” in each case.
`COc1ccc2nc3cc(Cl)ccc3c(NCc3ccc(Br)cc3)c2c1`: the midpoint of inhibition in the test with A549 [1], the IC50, lay at 3.26 µM. In test [2], the inhibition result is “Active”.
With `COc1ccc2nc3cc(Cl)ccc3c(NCc3ccc(OC)c(F)c3)c2c1`, the IC50 is 3.08 µM with CCRF-CEM; 0.95 µM in the test with A549 [1]; 0.86 µM in test [5]; 4.08 µM in the test on HeLa; 7.6 µM in the test on MCF7. For the same molecule, the inhibition entry in test [4] and in [2] was “Active” throughout.
Take `COc1cccc2c1C(=O)c1c(O)c3c(c(O)c1C2=O)C[C@@](O)(C(=O)CO)C[C@@H]3O[C@H]1C[C@H](N)[C@H](O)[C@H](C)O1` [DOXORUBICIN]: the IC50 with CCRF-CEM is 0.052 µM; with A549 [1], 0.09 µM; in the test on HeLa it was 0.78 µM; in the test with MCF7, 0.81 µM.
Take `COc1ccc2nc3cc(Cl)ccc3c(NCc3cccc(F)c3)c2c1`: the 50% inhibitory concentration (IC50) with A549 [1] was 4.19 µM. In addition, in test [2], the inhibition entry is “Active”.
In the case of `COc1ccc2nc3cc(Cl)ccc3c(NCc3ccc(OC(F)F)cc3)c2c1`, the IC50 in the test on CCRF-CEM worked out at 6.87 µM; in the test with A549 [1], 0.72 µM; in test [5], 1.16 µM; in the test on HeLa it was 4.41 µM; in the test with MCF7 it was 9.95 µM. Besides, the inhibition entry in test [4] and in test [2] was “Active” in each case.
Take `COc1ccc2nc3cc(Cl)ccc3c(NCc3ccccc3F)c2c1`: the IC50 in the test with A549 [1] worked out at 2.82 µM. In addition, the inhibition entry in [2] was “Active”.
Consider `COc1cc([C@@H]2c3cc4c(cc3[C@@H](O[C@@H]3O[C@@H]5CO[C@@H](C)O[C@H]5[C@H](O)[C@H]3O)[C@H]3COC(=O)[C@H]23)OCO4)cc(OC)c1O` [ETOPOSIDE], for which the IC50 amounted to 0.12 µM in the test on CCRF-CEM, 3.82 µM in the test on A549 [1], 6.03 µM in [5] and 41.2 µM in the test on HeLa. The inhibition entry in test [4] is “Active”. Moreover, the Activity in the test with A549 [6] worked out at 46.7%.
On to `COc1ccc2nc3cc(Cl)ccc3c(NCc3cccc(Cl)c3)c2c1`, for which, in the test on A549 [1], 4.64 µM corresponded to half-maximal inhibition (IC50). Moreover, the inhibition result in test [2] is “Active”.
Take `COc1ccc2nc3cc(Cl)ccc3c(NCc3ccc(F)cc3)c2c1`: the inhibition result in [3] and in test [2] was “Active” throughout. The molecule also gave an IC50 with A549 [1] of 4.05 µM.
`CCc1ccc(CNc2c3ccc(Cl)cc3nc3ccc(OC)cc23)cc1`: the inhibition entry in test [3] and in [2] was “Active” throughout. The same molecule registered a concentration for half-maximal inhibition (IC50) in the test with A549 [1] of 2.58 µM.
`COc1ccc2nc3cc(Cl)ccc3c(NCc3cc(F)c(OC)c(F)c3)c2c1` came in with a 50% inhibitory concentration (IC50) with A549 [1] of 1.82 µM. Further, the inhibition result in test [2] was “Active”.
For `COc1ccc2nc3cc(Cl)ccc3c(NCc3ccccc3C(F)(F)F)c2c1`, in that order: 6.32 µM and “Active”.
Take `COc1cc(NS(C)(=O)=O)ccc1Nc1c2ccccc2nc2ccccc12` [AMSACRINE]: the IC50 stood at 0.18 µM with CCRF-CEM; 5.96 µM in the test with A549 [1]; 0.93 µM in test [5]; 0.34 µM in the test on HeLa; 26.8 µM with MCF7. Also, in the test on Calf thymus DNA, the Kb stood at 1.36 ×10⁵ /M.
As to `COc1ccc2nc3cc(Cl)ccc3c(NCc3ccc(C)cc3)c2c1`, half-maximal inhibition in the test with A549 [1] (IC50) required 2.63 µM. Besides, the inhibition result in [2] is “Active”.
For `COc1ccc2nc3cc(Cl)ccc3c(NCc3ccc(C(C)(C)C)cc3)c2c1`, in that order: 7.03 µM and “Active”.
For `COc1ccc2nc3cc(Cl)ccc3c(NCc3cc(OC)c(OC)c(OC)c3)c2c1`, in that order: 2.18 µM and “Active”.
For `COc1ccc2nc3cc(Cl)ccc3c(NCc3ccccc3Br)c2c1`, in that order: 3 µM and “Active”.
`COc1ccc2nc3cc(Cl)ccc3c(NCc3ccc(C(F)(F)F)cc3)c2c1`: the half-inhibitory concentration (IC50) in the test on A549 [1] came to 6.04 µM. In addition, the inhibition result in [2] is “Active”.
As for `COc1ccc2nc3cc(Cl)ccc3c(NCc3cccc(C(F)(F)F)c3)c2c1`, the IC50 turned out to be 5.11 µM in the test with CCRF-CEM; 0.16 µM in the test with A549 [1]; 0.76 µM in [5]; 10.1 µM with HeLa; 10.5 µM in the test on MCF7. Moreover, the inhibition entry in test [4] and in test [2] was “Active” in each case.
`COc1cc(CNc2c3ccc(Cl)cc3nc3ccc(OC)cc23)cc(OC)c1` displayed an IC50 with A549 [1] of 9.2 µM. For the same molecule, the inhibition entry in [2] was “Active”.

These data come from ChEMBL document CHEMBL3792296, “Synthesis and antiproliferative activity of 9-benzylamino-6-chloro-2-methoxy-acridine derivatives as potent DNA-binding ligands and topoisomerase II inhibitors” (Eur J Med Chem, 2016).
